# KCNQ1 pot: human KCNQ1 channel potentiation or activation; CHO-K1 KCNQ1, thallium flux FluxOR fluorescence; hits give high values; P51787; B-score at 10 µM; 310,000 tested, 0.35% active;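 active = fluorescence ratio B-score, a plate-corrected score, at least three library SD, with initial intensity B-score within 5 SD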
# Target sequence (P51787 whole entry, looked up): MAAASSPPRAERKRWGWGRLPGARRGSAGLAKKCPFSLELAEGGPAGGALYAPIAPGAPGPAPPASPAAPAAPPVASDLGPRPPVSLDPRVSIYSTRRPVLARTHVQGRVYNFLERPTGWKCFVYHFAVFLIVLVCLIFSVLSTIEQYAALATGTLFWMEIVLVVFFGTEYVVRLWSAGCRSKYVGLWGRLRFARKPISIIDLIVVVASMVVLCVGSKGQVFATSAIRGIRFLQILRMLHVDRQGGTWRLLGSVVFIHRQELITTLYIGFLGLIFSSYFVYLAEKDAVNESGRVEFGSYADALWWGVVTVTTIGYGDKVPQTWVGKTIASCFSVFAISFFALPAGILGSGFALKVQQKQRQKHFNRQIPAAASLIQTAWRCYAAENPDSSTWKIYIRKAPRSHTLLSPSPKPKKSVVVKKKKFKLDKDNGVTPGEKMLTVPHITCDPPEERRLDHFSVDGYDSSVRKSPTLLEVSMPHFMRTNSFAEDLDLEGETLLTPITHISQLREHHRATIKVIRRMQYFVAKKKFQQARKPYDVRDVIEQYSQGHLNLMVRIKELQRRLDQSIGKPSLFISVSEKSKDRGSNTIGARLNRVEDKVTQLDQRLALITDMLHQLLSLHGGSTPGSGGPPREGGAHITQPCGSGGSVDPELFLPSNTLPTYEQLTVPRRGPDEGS
#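 Schedule – 37 °C overnight plating, 90-min dark dye load, 20-min compound pretreatment · System – stable KCNQ1 CHO-K1 line · Probe or stimulus – thallium- and potassium-containing depolarizing buffer · Measured by – kinetic FluxOR fluorescence, 10 s baseline plus 110 s post-stimulus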
# hERG protect: hERG (human) protection from proarrhythmic block; CHO-hERG, FluxOR thallium flux, dofetilide IC70 present; 310,000 tested, 0.51% active; activation (rescue from dofetilide block), less the hit threshold, % at 10 µM; Q12809; AID 1511;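 active = activation above the mean of controls blocked by dofetilide plus 5 SD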;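 note: thallium influx through hERG after potassium depolarization seen as dye fluorescence rise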
# KCNK9 block: blocks the human KCNK9 two-pore domain potassium channel; B-score at 10 µM; Q9NPC2; HEK293 KCNK9, FluxOR thallium flux fluorescence; hits give low values; 310,000 tested, 1.2% active;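 active = ratio B-score over 3 SD below the library mean, with starting fluorescence within 5 SD of its mean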;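 note: negative B-score means less thallium flux so channel inhibition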
# KCNQ1 block: inhibitors of human KCNQ1 potassium channel | P51787 | CHO-K1 KCNQ1, FluxOR thallium flux fluorescence; hits give high values | B-score at 10 µM | 310,000 tested, 1.3% active;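 active = compounds whose thallium flux B-score, printed positive for inhibition, exceeds three library SD while starting fluorescence stays within three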;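 note: channel opened by potassium depolarization with thallium stimulus after 20 min compound exposure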
# KCNK3 block: human KCNK3 channel inhibition, primary screen. CHO-KCNK3 thallium flux, FluxOR fluorescence; hits give low values. B-score at 10 µM. AID 602410. O14649. 340,000 tested, 0.84% active;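 active = B-score under library mean minus 4 SD, starting fluorescence ratio at most library mean plus 5 SD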;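 note: more negative B-score means stronger inhibition of thallium flux through KCNK3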
# KCNK9 inh conf: confirmation of human KCNK9 potassium channel inhibitors; HEK293 KCNK9 cells, FluxOR thallium flux fluorescence; inhibition, % at 10 µM; AID 492992; shares compounds with KCNK9 block; 4,900 tested, 43% active;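 active = thallium signal inhibited by more than 5 SD of the compound-free buffer control wells, on both duplicate plates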
# Kir2-1 spec: tests whether KCNK9 modulators also affect mouse Kir2.1; shares compounds with KCNK9 block; Kir2.1 cells, FluxOR thallium flux fluorescence; inhibition, % at 10 µM; 4,900 tested, 4% active;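 active = thallium signal drop more than 5 SD beyond the mean of the no-compound control wells, seen in both duplicate plates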;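 note: signal is fluorescence rise after thallium addition divided by baseline fluorescence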
# HEK293 Tl ctr: second check of KCNK9 modulator effects in non-induced HEK293 cells | FluxOR thallium flux | shares compounds with KCNK9 block | inhibition, % at 10 µM | AID 492997 | 4,900 tested, 40% active;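 active = thallium signal drop beyond 5 SD of the untreated control mean, on both duplicate plates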
# Numbers stand for hits; 0 = inactive; - = no result given. Rows were chosen to be rich in hits. Some 3.1% of all compounds tested hit in one or more screens of this group.
SMILES,KCNQ1 pot,hERG protect,KCNK9 block,KCNQ1 block,KCNK3 block,KCNK9 inh conf,Kir2-1 spec,HEK293 Tl ctr
CCc1noc(C)c1C(=O)OCC(=O)NC(=O)c1ccccc1,0,0,0,0,0,-,-,-
C=CCNC(=S)NC1CC(C)(C)NC(C)(C)C1,0,0,0,0,0,-,-,-
CC(=O)C1=C(C)NC(SCC(=O)c2ccc(F)cc2)=C(C#N)C1c1ccco1 (centres undefined),0,0,0,0,0,-,-,-
CCOCCCNC(=S)NCCNc1nc2ccc(C)cc2cc1C#N,0,0,-8.3,0,0,0,0,0
CC(C)C(NC(=O)c1ccc(Cl)c([N+](=O)[O-])c1)C(=O)NCc1ccccn1 (centres undefined),-,-,-,-,0,-,-,-
CC1CCCCN1C(=O)CN1C(=O)NC2(CCCCC2C)C1=O (centres undefined),-,-,-,-,0,-,-,-
CC(C)C(=O)NC(c1ccc(Cl)cc1Cl)c1ccc2cccnc2c1O (centres undefined),0,0,0,0,0,0,0,28%
CCC(=O)Nc1cc(OC)cc(OC)c1,0,0,0,0,0,-,-,-
CC(C)Cn1c(CCNC(=O)c2ccco2)nc2ccccc21,0,0,0,0,0,-,-,-
Cc1ccc(C)c(NC(=O)CN(C)C(=O)C2CCN(C(=O)Nc3ccccc3)CC2)c1,0,0,0,0,0,-,-,-
Cc1cc2ccccc2n1CCNC(=O)c1ccccc1,0,0,-9.6,0,0,36%,0,25%
FC(F)(F)c1cc(-c2ccco2)nc(NCc2ccccc2)n1,0,0,0,0,0,-,-,-
Cc1occc1-c1nnc(SCC(=O)NC2CCCCC2C)o1 (centres undefined),-,-,-,-,0,-,-,-
Cc1ccccc1C(=O)NC1CCN(CC(=O)Nc2ccc(Br)cc2)CC1,0,0,0,0,0,-,-,-
O=C(Nc1cccnc1)c1ccc2nc(-c3ccccc3)c(-c3ccccc3)nc2c1,0,0,-11,0,0,42%,0,40%
COc1ccc(NC2CCCN(C(=O)c3ccc4[nH]c(C)c(C)c4c3)C2)cc1 (centres undefined),0,0,-12,0,0,0,0,0
CC(=O)Nc1c2c(nn1-c1ccccc1)CSC2,0,0,0,0,0,-,-,-
Cc1cnc(C(=O)N2CCc3c([nH]c4ccccc34)C2c2ccc(F)cc2)cn1 (centres undefined),0,0,0,0,0,-,-,-
Clc1ccc(CO/N=C/c2c(-c3ccccc3)nc3n2CCS3)c(Cl)c1,0,0,-9.74,0,0,0,0,28.5%
CCNC(=O)CC1S/C(=N/N=C(\C)c2ccccc2)NC1=O (centres undefined),0,0,0,0,0,-,-,-
O=C(CC(c1ccccc1)c1cc(Br)ccc1O)NCc1ccco1 (centres undefined),0,0,-11,0,-11,48%,0,0
CCCCC(CC)COC1(c2ccccc2)OC(=O)c2ccccc21 (centres undefined),0,0,-18,0,0,76%,0,50%
CCCCCCCCCCCCN1[C@@H](CC(=O)O)c2cc(C(F)(F)F)ccc2S1(=O)=O,0,0,0,0,0,0,0,0
COc1ccc(-c2ccc(-c3cc(=O)oc4cc(OC)c(OC)c(OC)c34)cc2)cc1,-,-,-,-,0,-,-,-
Nc1nc(Nc2cccc(C(F)(F)F)c2)nc(C(F)(F)F)n1,0,0,-9.3,0,0,40%,0,0
SMILES,KCNQ1 pot,hERG protect,KCNK9 block,KCNQ1 block,KCNK3 block,KCNK9 inh conf,Kir2-1 spec,HEK293 Tl ctr
N#CC1(NC(=O)CSc2nnc(-c3ccccc3F)n2N)CCCCC1,0,0,0,0,0,-,-,-
S=C(NC1CCCCC1)N1CCOCCOCCN(C(=S)NC2CCCCC2)CCOCCOCC1,0,0,-12,0,0,50%,0,33%
CCCC(=O)Nc1cc(C)c(NC(=O)c2ccccn2)cn1,0,0,0,0,0,-,-,-
COc1ccccc1N(C(=O)CNC(=O)c1ccco1)C(C(=O)NC1CCCCC1)c1ccncc1 (centres undefined),0,0,0,0,0,-,-,-
Cc1cc(C)cc(NC(=O)CN2CCc3cc4c(cc3C2C)OCCCO4)c1 (centres undefined),0,0,0,0,0,0,0,0
COc1ccccc1NC(=O)Nc1nn(C)c2cccc(OC)c12,0,0,-11,0,0,48%,0,27%
COc1ccc(CN2CCN(c3ccc(F)cc3)CC2)c(OC)c1OC,0,0,0,0,0,-,-,-
COc1ccc(C(=O)OC(C(=O)c2ccc(C)cc2)c2ccccc2)cc1 (centres undefined),0,0,-15,0,0,65%,0,32%
O=C(Nc1ccc(N2CCOCC2)cc1)c1ccc(Cl)nc1,0,0,0,0,0,-,-,-
Cc1ccc(C(=O)NCCn2ccc3ccccc32)cc1[N+](=O)[O-],0,0,0,0,0,0,0,0
O=S(=O)(N1CCCCC1)n1c(Cc2ccccc2)nc2ccccc21,0,0,-21,0,0,76%,0,42%
CC(C)OC(=O)c1cn(-c2ccccc2)nc1-c1ccc2c(c1)OCCO2,0,0,0,0,0,0,0,0
CC(CCc1ccccc1)NC(=O)COC(=O)c1cccnc1Cl (centres undefined),-,-,-,-,0,-,-,-
CN(C)c1ccc(-c2c(-c3ccc4c(c3)OCO4)noc2-c2ccsc2)cn1,0,0,-8.67,0,0,49.5%,0,47.0%
CCOC(=O)c1ccc(NC(=O)C2C3CCCCC32)cc1 (centres undefined),0,0,-9.4,0,0,0,0,0
O=C(COc1ccccc1)N[C@@H]1c2ccccc2CC[C@@H]1O,-,-,-,-,0,-,-,-
COc1c(C)cc(C(=O)C2CCCN(C(=O)c3ccc4[nH]ccc4c3)C2)cc1C (centres undefined),0,0,0,0,0,0,0,0
CN(CC(=O)Nc1c(Cl)cccc1Cl)C(=O)c1ccc2nc[nH]c2c1,0,0,0,0,0,-,-,-
COc1ccc(CCN2CCCn3c2nc2c3c(=O)[nH]c(=O)n2C)cc1OC,0,0,0,0,0,-,-,-
COc1cc(CN2CCN(Cc3ccc(C(F)(F)F)cc3)CC2)cc(OC)c1OC,0,0,0,0,0,0,0,0
Cc1ccc(/C=C2\SC(=S)N(C3CCS(=O)(=O)C3)C2=O)o1 (centres undefined),0,0,0,0,0,-,-,-
COc1ccc(NC(=O)c2ccccc2Oc2ccccc2)c(OC)c1,0,0,-8.4,0,0,55%,0,30%
CCC(C)(C)n1nnnc1C(c1cccs1)N1CCCCC1 (centres undefined),0,0,0,0,0,-,-,-
